In ChEMBL document CHEMBL1123514 (J Med Chem, 1986) one finds Optical density and Affinity data, which are given here for two molecules.

For series [1], the species on record is Homo sapiens. In words: The compound was evaluated for the optical density at concentration 10E-7 M in MCF-7 cell culture. The format is ADME.
For series [2], the species on record is Homo sapiens. The series can be described thus: The compound was evaluated for the optical density at concentration 10E-6 M in MCF-7 cell culture in the presence of estradiol. The format is ADME. An outline of the steps:
(§1)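 MCF-7 cells seeded at 10000 cells/mL in 96-well dishes and cultured 24 h. Compound (final 10⁻⁷, 10⁻⁶ or 10⁻⁵ M) was then added together with estradiol at 10⁻⁸ M final to test whether estradiol antagonizes growth inhibition. After 5 days, cells were ethanol-fixed (90%) and hematoxylin-stained, and optical density was read at 540 nm.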

Series [3] concerns the target Estrogen receptor (Rattus norvegicus) (UniProt P06211+Q62986).
Series [4] addresses Estrogen receptor (Homo sapiens) (UniProt P03372).
The species named for series [5] is Homo sapiens. The series can be described thus: The compound was evaluated for the optical density at concentrations 10E-5 M in MCF-7 cell culture in the presence of estradiol. The format is ADME. An outline of the steps:
as §1

Series [6] is filed under the species Homo sapiens. The series can be described thus: The compound was evaluated for the optical density at concentrations 10E-7 M in MCF-7 cell culture in the presence of estradiol. The format is ADME. The gist of the method:
as §1

The species named for series [7] is Homo sapiens. In words: The compound was evaluated for the optical density at concentration 10E-5 M in MCF-7 cell culture. The format is ADME.
The species named for series [8] is Homo sapiens. In words: The compound was evaluated for the optical density at concentration 10E-6 M in MCF-7 cell culture. The format is ADME.

Chain of Estrogen receptor (Homo sapiens) (P03372 whole entry, looked up): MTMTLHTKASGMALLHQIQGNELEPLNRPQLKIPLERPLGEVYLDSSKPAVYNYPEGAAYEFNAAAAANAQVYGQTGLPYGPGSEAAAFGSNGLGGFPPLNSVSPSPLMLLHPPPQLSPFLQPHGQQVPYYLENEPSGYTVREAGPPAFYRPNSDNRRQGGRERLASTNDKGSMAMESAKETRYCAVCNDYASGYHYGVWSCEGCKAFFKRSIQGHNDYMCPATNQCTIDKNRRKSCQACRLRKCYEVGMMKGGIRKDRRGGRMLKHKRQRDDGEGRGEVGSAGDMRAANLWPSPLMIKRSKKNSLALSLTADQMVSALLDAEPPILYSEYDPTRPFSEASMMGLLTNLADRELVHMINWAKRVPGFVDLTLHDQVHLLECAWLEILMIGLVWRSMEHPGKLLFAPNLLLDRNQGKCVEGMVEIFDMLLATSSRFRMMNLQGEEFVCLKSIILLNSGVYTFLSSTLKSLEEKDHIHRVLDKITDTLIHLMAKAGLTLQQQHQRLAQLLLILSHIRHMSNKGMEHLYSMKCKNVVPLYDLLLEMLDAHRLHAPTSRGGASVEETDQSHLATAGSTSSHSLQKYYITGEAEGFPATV

Consider `CN(C)CCOc1ccc(C2=C(c3ccccc3)CCCc3ccccc32)cc1`, for which the Optical density is reported as 0.244 in the series listed under Homo sapiens [1]; 0.438 in the series filed under Homo sapiens [2]; 0.098 in the series listed under Homo sapiens [5]; 0.379 in the series listed under Homo sapiens [6]; 0.058 in the series filed under Homo sapiens [7]; 0.182 in the series listed under Homo sapiens [8]. The Affinity in series [3] stood at 1; in series [4], 0.02.

Regarding `CN(C)CCOc1ccc(C2=C(c3ccccc3)CCc3ccccc32)cc1`, the Optical density was 0.39 in the series listed under Homo sapiens [1]; 0.385 in the series filed under Homo sapiens [2]; 0.079 in the series filed under Homo sapiens [5]; 0.45 in the series filed under Homo sapiens [6]; 0.049 in the series listed under Homo sapiens [7]; 0.288 in the series listed under Homo sapiens [8]. In addition, the Affinity in series [3] came out at 0.5; in series [4] it was 0.02.
